Where two headings read alike, the source gives them in different places.
Experiments:
[1] = target: T1, DCLK1 (Homo sapiens, UniProt O15075); assay: DCLK1 KINOMEscan binding assay
T1 sequence (O15075 1-740): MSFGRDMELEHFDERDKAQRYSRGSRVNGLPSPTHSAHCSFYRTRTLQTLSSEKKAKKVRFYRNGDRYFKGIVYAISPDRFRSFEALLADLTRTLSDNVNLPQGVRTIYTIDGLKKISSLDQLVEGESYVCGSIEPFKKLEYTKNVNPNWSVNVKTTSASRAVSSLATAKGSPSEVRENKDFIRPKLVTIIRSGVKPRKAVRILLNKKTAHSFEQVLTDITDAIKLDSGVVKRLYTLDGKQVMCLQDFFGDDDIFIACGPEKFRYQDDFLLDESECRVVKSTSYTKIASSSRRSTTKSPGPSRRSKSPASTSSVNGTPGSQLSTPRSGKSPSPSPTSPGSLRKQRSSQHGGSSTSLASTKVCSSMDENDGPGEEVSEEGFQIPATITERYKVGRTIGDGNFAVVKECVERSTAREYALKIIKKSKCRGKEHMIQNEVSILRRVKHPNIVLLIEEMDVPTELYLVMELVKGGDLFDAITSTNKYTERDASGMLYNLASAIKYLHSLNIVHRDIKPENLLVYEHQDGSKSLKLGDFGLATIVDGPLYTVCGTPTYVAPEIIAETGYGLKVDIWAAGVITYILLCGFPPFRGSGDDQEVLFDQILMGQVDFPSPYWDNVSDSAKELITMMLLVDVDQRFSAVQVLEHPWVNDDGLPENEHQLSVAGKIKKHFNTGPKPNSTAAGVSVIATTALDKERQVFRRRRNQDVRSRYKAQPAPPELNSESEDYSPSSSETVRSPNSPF

[2] = target: T1, DCLK1; assay: 33P-ATP DCLK1 kinase assay; type: biochemical; details: ATP 50 μM (Km)
[3] = target: T2, DCLK2 (Homo sapiens, UniProt Q8N568); assay: DCLK2 KINOMEscan binding assay
T2 sequence (Q8N568 1-766): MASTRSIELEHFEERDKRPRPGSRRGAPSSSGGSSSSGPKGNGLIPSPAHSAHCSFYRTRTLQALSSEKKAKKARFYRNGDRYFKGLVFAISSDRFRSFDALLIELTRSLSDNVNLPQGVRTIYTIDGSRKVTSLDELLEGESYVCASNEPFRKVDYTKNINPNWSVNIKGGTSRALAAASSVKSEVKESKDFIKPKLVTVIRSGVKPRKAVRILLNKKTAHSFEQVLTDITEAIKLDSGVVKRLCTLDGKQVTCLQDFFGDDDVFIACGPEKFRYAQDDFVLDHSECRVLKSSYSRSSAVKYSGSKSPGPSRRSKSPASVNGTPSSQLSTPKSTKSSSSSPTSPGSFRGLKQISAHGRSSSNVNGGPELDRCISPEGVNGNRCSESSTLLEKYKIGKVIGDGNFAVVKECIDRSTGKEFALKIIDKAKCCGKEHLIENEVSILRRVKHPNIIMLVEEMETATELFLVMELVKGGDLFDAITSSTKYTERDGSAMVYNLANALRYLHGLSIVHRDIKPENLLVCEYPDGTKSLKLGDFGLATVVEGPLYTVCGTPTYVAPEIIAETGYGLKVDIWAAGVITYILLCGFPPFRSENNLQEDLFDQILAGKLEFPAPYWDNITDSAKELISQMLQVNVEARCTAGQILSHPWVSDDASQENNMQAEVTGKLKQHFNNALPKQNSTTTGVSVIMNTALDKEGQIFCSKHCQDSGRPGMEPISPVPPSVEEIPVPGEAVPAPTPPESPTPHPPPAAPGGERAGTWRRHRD
Procedure, shortened: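 KINOMEscan competition binding run by a contract lab. Test compound in 12-point dose response, top concentration 10 μM. Values are the mean of n = 2 biologically independent samples.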

[4] = target: T2, DCLK2; assay: 33P-ATP DCLK2 kinase assay; type: biochemical
Procedure, shortened: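 Radiometric 33P-ATP assay run by a contract lab. […] Test compound in 12-point dose response, top concentration 10 μM. Values are the mean of n = 3 biologically independent samples.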

[5] = target: LRRK2 (Homo sapiens, UniProt Q5S007); assay: LRRK2 ADAPTA kinase assay; type: biochemical; details: Table 1
LRRK2, sequence (Q5S007 whole entry): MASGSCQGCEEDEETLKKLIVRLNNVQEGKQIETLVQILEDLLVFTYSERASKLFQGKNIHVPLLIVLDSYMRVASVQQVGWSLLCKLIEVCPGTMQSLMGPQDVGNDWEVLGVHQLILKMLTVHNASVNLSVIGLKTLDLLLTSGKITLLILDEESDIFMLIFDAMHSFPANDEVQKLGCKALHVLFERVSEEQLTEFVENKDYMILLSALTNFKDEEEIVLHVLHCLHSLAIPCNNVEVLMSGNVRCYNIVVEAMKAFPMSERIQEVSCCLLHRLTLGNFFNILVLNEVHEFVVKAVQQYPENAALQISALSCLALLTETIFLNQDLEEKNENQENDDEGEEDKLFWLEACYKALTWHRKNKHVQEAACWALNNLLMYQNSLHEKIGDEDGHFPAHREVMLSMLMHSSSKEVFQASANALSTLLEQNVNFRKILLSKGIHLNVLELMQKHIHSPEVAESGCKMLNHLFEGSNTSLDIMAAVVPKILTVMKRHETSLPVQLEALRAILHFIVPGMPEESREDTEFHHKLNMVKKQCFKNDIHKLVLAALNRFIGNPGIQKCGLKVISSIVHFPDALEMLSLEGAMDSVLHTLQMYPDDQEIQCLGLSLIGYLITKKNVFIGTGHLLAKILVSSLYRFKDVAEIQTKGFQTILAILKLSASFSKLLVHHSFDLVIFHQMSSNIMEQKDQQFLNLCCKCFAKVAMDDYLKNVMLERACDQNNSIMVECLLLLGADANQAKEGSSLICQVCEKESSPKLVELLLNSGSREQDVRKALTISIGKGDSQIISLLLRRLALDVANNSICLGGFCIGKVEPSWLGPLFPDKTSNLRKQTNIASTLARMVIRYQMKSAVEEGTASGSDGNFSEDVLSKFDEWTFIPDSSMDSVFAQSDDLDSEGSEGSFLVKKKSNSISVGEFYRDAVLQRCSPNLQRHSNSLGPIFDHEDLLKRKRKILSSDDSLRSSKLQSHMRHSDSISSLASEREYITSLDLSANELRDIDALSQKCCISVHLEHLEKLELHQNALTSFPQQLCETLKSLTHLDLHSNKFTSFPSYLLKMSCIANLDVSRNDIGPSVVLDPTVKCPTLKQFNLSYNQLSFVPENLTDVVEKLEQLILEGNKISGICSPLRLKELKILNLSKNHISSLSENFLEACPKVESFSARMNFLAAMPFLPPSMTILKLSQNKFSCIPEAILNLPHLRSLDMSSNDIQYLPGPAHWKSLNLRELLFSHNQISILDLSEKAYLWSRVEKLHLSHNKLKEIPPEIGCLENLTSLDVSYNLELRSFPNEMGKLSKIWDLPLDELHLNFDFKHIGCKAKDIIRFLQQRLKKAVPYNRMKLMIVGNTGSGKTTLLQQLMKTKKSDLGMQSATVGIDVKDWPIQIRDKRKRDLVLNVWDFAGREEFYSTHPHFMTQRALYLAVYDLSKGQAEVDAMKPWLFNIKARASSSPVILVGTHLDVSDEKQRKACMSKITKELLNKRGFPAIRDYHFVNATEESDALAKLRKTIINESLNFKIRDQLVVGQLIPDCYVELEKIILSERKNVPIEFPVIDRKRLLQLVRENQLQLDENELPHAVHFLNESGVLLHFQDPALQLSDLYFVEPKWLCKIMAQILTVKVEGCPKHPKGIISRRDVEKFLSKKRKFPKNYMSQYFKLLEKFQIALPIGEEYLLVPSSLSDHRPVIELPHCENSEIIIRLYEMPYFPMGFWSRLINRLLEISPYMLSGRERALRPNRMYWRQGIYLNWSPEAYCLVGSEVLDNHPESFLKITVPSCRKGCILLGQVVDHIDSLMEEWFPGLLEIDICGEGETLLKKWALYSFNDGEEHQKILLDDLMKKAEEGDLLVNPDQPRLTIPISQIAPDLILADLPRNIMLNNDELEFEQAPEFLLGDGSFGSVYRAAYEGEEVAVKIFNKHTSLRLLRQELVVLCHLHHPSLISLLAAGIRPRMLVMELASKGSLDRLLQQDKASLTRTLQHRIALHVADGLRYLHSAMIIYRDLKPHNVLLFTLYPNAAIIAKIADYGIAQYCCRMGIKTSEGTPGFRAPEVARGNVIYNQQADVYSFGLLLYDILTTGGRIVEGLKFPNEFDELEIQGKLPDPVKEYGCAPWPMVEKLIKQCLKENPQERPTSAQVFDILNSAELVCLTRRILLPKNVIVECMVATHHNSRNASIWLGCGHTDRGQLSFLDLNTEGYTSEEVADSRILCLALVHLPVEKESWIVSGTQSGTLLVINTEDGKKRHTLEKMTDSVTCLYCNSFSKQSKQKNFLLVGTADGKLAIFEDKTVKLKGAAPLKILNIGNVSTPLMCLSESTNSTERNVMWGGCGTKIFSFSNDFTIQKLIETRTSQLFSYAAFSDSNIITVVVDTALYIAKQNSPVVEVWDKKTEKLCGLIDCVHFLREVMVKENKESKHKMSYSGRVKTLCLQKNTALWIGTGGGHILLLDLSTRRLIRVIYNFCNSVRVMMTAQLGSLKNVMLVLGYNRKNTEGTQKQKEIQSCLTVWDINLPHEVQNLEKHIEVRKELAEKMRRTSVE

[6] = target: BRD4 (Homo sapiens, UniProt O60885); assay: BRD4 AlphaScreen assay; type: binding
[7] = test system: PATU-8988T cells; assay: Cell viability, 2D-adherent monolayer culture, PATU-8988T; type: cell-based, human; details: read-out: PATU-8988T cells 2D monolayer culture IC50, 120 h
Procedure, shortened: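 PATU-8988T and PATU-8902 cells were plated at 100 cells/well in 50 μL media, either adherent (2D) or in ultra-low attachment spheroid plates (3D), overnight. Test compound was pin-transferred and cells were incubated 120 h. Viability was read by CellTiter-Glo luminescence after 15 min at room temperature. Data were normalized to DMSO-treated wells per cell line and fitted.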

[8] = test system: PATU-8902 cells; assay: Cell viability, 2D-adherent monolayer culture, PATU-8902; type: cell-based, human; details: read-out: PATU-8902 cells 2D monolayer culture IC50
Procedure, shortened: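 PATU-8902 or PATU-8988T cells were plated at 100 cells/well and left overnight to adhere (2D plates) or to form spheroids (ultra-low-attachment 3D spheroid plates). Compound was pin-transferred, then 120 h incubation. Viability by CellTiter-Glo luminescence after 15 min at room temperature, normalized to DMSO-treated wells for each cell line.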

[9] = test system: PANFR0172_T2; assay: Patient-derived pancreatic organoid viability, PANFR0172_T2; type: cell-based, human; details: read-out: PANFR0172_T2 3D organoid culture IC50
Procedure, shortened: (§1)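 Patient-derived PDAC organoids were dissociated to single cells and plated at 1000 viable cells/well in complete organoid medium with 10% Matrigel, in ultra-low-attachment 384-well plates. After 24 h, compound was added by digital dispenser, then 7 days incubation. Read-out was CellTiter-Glo 3D luminescence after 1 h shaking at room temperature, normalized to DMSO wells for each culture.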

[10] = test system: PANFR0172_T3; assay: Patient-derived pancreatic organoid viability, PANFR0172_T3; type: cell-based, human; details: read-out: PANFR0172_T3 3D organoid culture IC50
Procedure, shortened: as §1

[11] = test system: PANFR0172_T4; assay: Patient-derived pancreatic organoid viability, PANFR0172_T4; type: cell-based, human; details: read-out: PANFR0172_T4 3D organoid culture IC50
Procedure, shortened: as §1

[12] = test system: PANFR0029_T2; assay: Patient-derived pancreatic organoid viability, PANFR0029_T2; type: cell-based, human; details: read-out: PANFR0029_T2 3D organoid culture IC50
Procedure, shortened: as §1

[13] = viability, 7 d, P.R. = partial response

Work on `CCOc1cc(N2CCC(O)CC2)ccc1Nc1ncc2c(n1)N(C)c1ccccc1C(=O)N2C` [XMD8-92] yielded an IC50 ([1]; read-out: DCLK1 binding assay IC50, KINOMEscan) of 1400 nM, an IC50 ([2]; read-out: DCLK1 kinase assay IC50, 33P-ATP) of 0.104 µM and an IC50 ([3]; read-out: DCLK2 binding assay IC50, KINOMEscan) of 3600 nM. It also gave an IC50 ([4]; read-out: DCLK2 kinase assay IC50, 33P-ATP, ATP 100 μM (Km)) of 385 nM, an IC50 ([5]; read-out: LRRK2 kinase assay IC50, ADAPTA) of 36 nM and an IC50 ([6]; read-out: BRD4 binding assay IC50, AlphaScreen, Table 1) of 1570 nM. The IC50 ([7]; cell viability, P.R. = partial response) was 2020 nM, the IC50 ([8]; cell viability, 120 h) was greater than 20000 nM and the IC50 [9, 13] was greater than 20000 nM. It also gave an IC50 [10, 13] greater than 20000 nM, an IC50 [11, 13] greater than 20000 nM and an IC50 ([12]; viability, 7 d, DCLK1-negative organoids) of 7030 nM.
`COc1cc(N2CCN(C)CC2)ccc1Nc1ncc2c(n1)N(C)c1ccccc1C(=O)N2CC(F)(F)F` [DCLK1-IN-1] showed an IC50 [1] of 9.5 nM, an IC50 ([2]; DCLK1 kinase assay IC50, 33P-ATP) of 0.0572 µM and an IC50 [3] of 31 nM. The IC50 [4] was 103 nM, the IC50 ([5]; LRRK2 kinase assay IC50, ADAPTA) was 6970 nM and the IC50 [6] was greater than 10000 nM. The IC50 ([7]; Homo sapiens, PaTu 8988t) was greater than 20000 nM, the IC50 ([8]; Homo sapiens, PaTu 8902, 120 h) was greater than 20000 nM and the IC50 ([9]; Homo sapiens, 168 h) was 877 nM. It also gave an IC50 ([10]; Homo sapiens, 168 h) of 2120 nM, an IC50 ([11]; Homo sapiens, 168 h) greater than 20000 nM and an IC50 ([12]; Homo sapiens, 168 h) greater than 20000 nM.
